The RNAGym collection of RNA variant scans (doi:10.1126/science.aae0568)
This sample holds only a part of the variants without activity.

B1: tRNA (parent)
chain: GUUCCGUUGGCGUAAUGGUAACGCGUCUCCCUCCUAAGGAGAAGACUGCGGGUUCGAGUCCCGUACGGAACG

Variants of: B1
Test: yeast fitness relative to wild type (ratio to wild type); higher = fitter; tRNA-Arg(CCU), competitive growth, 37 C, YPD
Procedure, shortened: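 Start and end populations of a pooled competition were compared by 100-nucleotide paired-end sequencing of gene amplicons. The Saccharomyces cerevisiae strains carried tRNA-Arg(CCU) gene variants at the native genomic locus, synthesised with a 3% per-site mutation rate at 69 sites, and competed in YPD at 37°C for 24 hours in six parallel replicates. Darwinian fitness relative to wild type was based on the change in genotype frequencies. Genotypes required ≥ 100 starting reads, and estimates < 0.5 were set to 0.5.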

Variant	yeast fitness
GUUCGGUUGGCGUAAUGGCAACGCGUCUCCCUCCUAAGGAGAAGACUGCGGGUUCGAGUCCCGUACCGAACG [C5G U19C G67C]	0.682
GUUCGGUUGGCGUAAUGGAAACGCGUCUCGCUCCUAAGCAGAAGACUGCGGGCUAGAGUCCCGUACGGAACG [C5G U19A C30G G39C U53C C55A]	≤ 0.5
GUUCGGUUGGCGUAAUGGUAACGCGCCUCCCUCCUAGGGAGAAGACUGCGGGUUCGAGUACCGUACGGAACG [C5G U26C A37G C60A]	≤ 0.5
GUUCGGUUGGCGAAAUGGAAACGCGUCUCUCUCCUAAGGAGAAGACUGCGGGUUCGAGUCCCGUACGGAUCG [C5G U13A U19A C30U A70U]	≤ 0.5
GUUCGGUUGGCGUAAAGGUAACGCGUCUCCCUCCUAAGGAGAAAAUUGCGGGUUCGAGUCCCGUACGGCACG [C5G U16A G44A C46U A69C]	≤ 0.5
GUUCGGUUGGCGUAAAGGUAACGCGUCUCCGUCCUAAGGAGAAGACUGCGGGUUCGAGUCCCGUUAGGAACG [C5G U16A C31G A65U C66A]	≤ 0.5
GUUCGGUUGGCGCAAUGGUAACGCGUCUCCAUCCUAAGGAGAGGACUGCCGGUUCGAGUCCCGUACGGAACG [C5G U13C C31A A43G G50C]	≤ 0.5
GUUCGGUUGGCGUAAUGGGAACGCGUCUCCCUCCUUAGGAGAAGACUGCGGGUUCCAGUCCCGUCCGGAACG [C5G U19G A36U G56C A65C]	≤ 0.5
GUUCGGUUGGCGAAAUGGUAACGCGUCUCCGUCCUAAGGAGAAGACUGCAGGUUCGAGUCCCGUACAGGACG [C5G U13A C31G G50A G67A A69G]	≤ 0.5
GUUCGGUUGGCGGAAUGGUAACGCGUCUUCCUCCUAAGGGGAAGACUGCGGGUUCGAGUCCCGUACGGAACG [C5G U13G C29U A40G]	≤ 0.5
GUUCGGUUGGCGGAAUGGUUACGCGUCUCCCUCCUAGGGAGAAGACUGCGGCUUCGAGUCCCGUACGAAACG [C5G U13G A20U A37G G52C G68A]	≤ 0.5
GUUCGGUUGGCGUAAUGGCAACGCGUCUCCCUCCUAAGGAGAAGACUGCGGGUCCGAGUCCCGUACGGUACG [C5G U19C U54C A69U]	≤ 0.5
GUUCGGUUGGCGUAAUGGCAACGCGUCUCCCUCCUAAGGAGAAGACUGCGGGUCCGAGUCCCGUACGGCACG [C5G U19C U54C A69C]	≤ 0.5
GUUCGGUUGGCGUAAUGGUAACGCGACUCCCUCCUAAGGAGAAGACUGCGGGUUCGAGUCCCGUACGGAACG [C5G U26A]	0.815
GUUCGGUUGGCGUAAUGGUAACGCGCCUCCCUCCUAAGGAGAAGACUGCGGGUUCGAGUCCCGUACGGAACG [C5G U26C]	0.803
GUUCGGUUGGCGGAAUGCUACCGCGUCUCCCUCCUAAGGAGAAGACUGCGGGUUCGAGUGCCGUUUGGAACG [C5G U13G G18C A21C C60G A65U C66U]	≤ 0.5
GUUCGGUUGGCGUAAUGGAAACGCGUCUCCCUCCUAAGGAGAAGACUGCGGGUUCGAGUCCCGUACGGAACG [C5G U19A]	0.818
GUUCGGUUGGCGUAAUGGCAACGCGUCUCCCUCCUAAGGAGAAGACUGCGGGUUCGAGUCCCGUACGGAACG [C5G U19C]	0.997
GUUCGGUUGGCGUAAAGGUAACGCGUCUCCCUCGUAAGCAGAAGACUGCGGGUUAGCGUCCCGUACGGAACG [C5G U16A C34G G39C C55A A57C]	≤ 0.5

Variant	yeast fitness
GUUCGGUUGGCGCAAUGGUAACGCGUCUCCCUCCUAAGGAGAAGAUUGCGGGUUCGAGUCCCGUACGGAACG [C5G U13C C46U]	0.547
GUUCGGUUGGCGUAAUGGAUACGCGUCUCCCUCCUAAGGAGAAGACUGCGCGUUCGAGUCCCGUACGGAACG [C5G U19A A20U G51C]	≤ 0.5
GUUCGGUUGGCGCAAUGGUACCGCGUCUCCCUCCUAAGGAGAAGACUGCGGGUUCGAGUCCCCUACGGCACG [C5G U13C A21C G63C A69C]	≤ 0.5
GUUCGGUUGGCGCAAUGGUAACGUGUCUCCCUCCUAAGGAGAAGACUGUGGGUUCGAGUCCCGUACGGAACG [C5G U13C C24U C49U]	0.526
GUUCGGUUGGCGUAAUGGUAACGCGACUCCCUCCUCAGGAGGAGACUGCGGGUUCGAGUCCCGUACGGAACG [C5G U26A A36C A42G]	≤ 0.5
GUUCGGUUGGCGGAAUGGUAACGCGUUUCCCUCCUAAGGAAAAGACUGCGGGUUCGAGUCCCGUACGGAACG [C5G U13G C27U G41A]	0.541
GUUCGGUUGGCGCAAUGGUAAGGCGUCUGCCUCCUAAGGAGAAGCCUGCGGGUUCGAGUCCCGUACGCGACG [C5G U13C C22G C29G A45C G68C A69G]	≤ 0.5
GUUCGGUUGGCGAAAUGGAAACGCGUCUCUCUCCUAAGGAGAAGACUGCGGGUUCGAGUCCCGUACGGAACG [C5G U13A U19A C30U]	0.573
GUUCGGUUGGCGUAAAGGUAACGCGUCUCCCUACUAAGGAGAAGACUGCGGGUUCGAGUCCCGUACGGAACG [C5G U16A C33A]	≤ 0.5
GUUCGGUUGGCGCAAUGGUAACGCGUCUUCCUCCUAAGGAGAAGACUGCGGGUUCGAGUCCUGUACGGAACG [C5G U13C C29U C62U]	≤ 0.5
GUUCGGUUGGCGCAAUGGUCACGCGUCUCCCGCCUAAGGAGAAGAUUGCGGGUUCGACUCCCGUACGGAACG [C5G U13C A20C U32G C46U G58C]	≤ 0.5
GUUCGGUUGGCGUAAUGGUAACGCGCCUCCCUCCUAAGGAGAAGCCUGCGGGUUCGAGUCCCAUACGGAACG [C5G U26C A45C G63A]	≤ 0.5
GUUCGGUUGGCGUAACGGUAACGCGUCUCCCUCCUAAGGAGAAGACUGCGGGUUCGAGUCCCGUACGGAACG [C5G U16C]	0.722
GUUCGGUUGGCGCAAUGGUAACGCGUCUCCCUCCUAAGGAGAAGACUGCGGGUUCGAGUCCCGUACGGAACG [C5G U13C]	0.875
GUUCGGUUGGCGUAAUGGUAACGCGCCUCCCUCCUAAGGAGAAGACUGCGGGUUCGAGUCCCGUUCGGAACG [C5G U26C A65U]	0.67
GUUCGGUUGGCGUAAAGGUAACGCGUCUCCCUCCUAAGGAGAAGACUGCGGGUUCGAGUCUCGUACGGAACG [C5G U16A C61U]	0.589
GUUCGGUUGGCGGAAUGGUAACGCGUCUUCCUCCUAAGGGGAAGACUGCGGGUUCGAGUUCCGUGUGGAACG [C5G U13G C29U A40G C60U A65G C66U]	≤ 0.5
GUUCGGUUGGCGUAAUGGUAACGCGCCUCCCUCCUAAGGAGAAGACUGCGGGUUCGAGUCCCGUACGGCACG [C5G U26C A69C]	0.617
GUUCGGUUGGCGUAACGGUAACGCGUCUCCCUUCUAAGGAGAAGACUGCGGGUUCGAGUCCCGUAAGGAACG [C5G U16C C33U C66A]	≤ 0.5
